Laboratory results as given in ChEMBL document CHEMBL1156926, “CoMFA analysis of tgDHFR and rlDHFR based on antifolates with 6-5 fused ring system using the all-orientation search (AOS) routine and a modified cross-validated r(2)-guided region selection (q(2)-GRS) routine and its initial application” (Bioorg Med Chem, 2010).
Calls of active or inactive are those of the source. No cut-off for these calls is given here.

Tests used:
Dihydrofolate reductase [1] = biological target: T1, Dihydrofolate reductase (Rattus norvegicus, UniProt Q920D2); test: Inhibition of rat liver DHFR by spectrophotometric assay
T1 sequence (Q920D2 whole entry): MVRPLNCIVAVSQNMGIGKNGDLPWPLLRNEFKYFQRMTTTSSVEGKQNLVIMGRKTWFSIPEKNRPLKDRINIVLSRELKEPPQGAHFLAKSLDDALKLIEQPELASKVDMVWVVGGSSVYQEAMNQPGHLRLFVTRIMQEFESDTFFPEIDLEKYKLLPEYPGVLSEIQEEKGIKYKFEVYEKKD

[2] = biological target: T2, Bifunctional dihydrofolate reductase-thymidylate synthase (Toxoplasma gondii, UniProt Q07422); test: Inhibition of Toxoplasma gondii DHFR by spectrophotometric assay
T2 sequence (Q07422 whole entry): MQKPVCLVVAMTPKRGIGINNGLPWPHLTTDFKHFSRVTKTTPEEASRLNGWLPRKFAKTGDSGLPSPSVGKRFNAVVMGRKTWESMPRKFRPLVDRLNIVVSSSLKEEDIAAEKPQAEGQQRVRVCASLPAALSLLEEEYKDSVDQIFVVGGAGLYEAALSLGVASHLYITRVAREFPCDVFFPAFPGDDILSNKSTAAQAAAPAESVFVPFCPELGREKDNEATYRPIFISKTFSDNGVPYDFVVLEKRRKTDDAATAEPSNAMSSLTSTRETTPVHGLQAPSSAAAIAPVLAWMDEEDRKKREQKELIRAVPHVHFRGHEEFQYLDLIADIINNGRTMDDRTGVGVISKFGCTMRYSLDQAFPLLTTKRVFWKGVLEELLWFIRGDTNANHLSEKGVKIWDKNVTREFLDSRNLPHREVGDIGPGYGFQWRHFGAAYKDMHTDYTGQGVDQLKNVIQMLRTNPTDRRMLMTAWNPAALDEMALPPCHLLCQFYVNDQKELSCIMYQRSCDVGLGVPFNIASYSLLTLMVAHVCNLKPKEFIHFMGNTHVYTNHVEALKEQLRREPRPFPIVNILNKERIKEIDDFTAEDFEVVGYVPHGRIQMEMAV

Toxoplasma gondii [3] = conditions: RH, 50 mg/kg
Toxoplasma gondii [4] = conditions: RH, 50 mg/kg; remark: listed apart in the source
Toxoplasma gondii [5] = test: Antimicrobial activity against Toxoplasma gondii RH infected in BALB/c mouse assessed as mouse survival at 50 mg/kg, ip after 5 days; type: functional; conditions: route intraperitoneal
Dihydrofolate reductase [6] = biological target: T1, Dihydrofolate reductase; test: Inhibition of rat liver DHFR using dihydrofolic acid substrate and NADPH cofactor by spectrophotometric assay
[7] = biological target: T3, Dihydrofolate reductase (Rattus norvegicus) (UniProt Q920D2); conditions: 24.6 uM
T3 sequence (whole entry): T1 sequence (Q920D2 whole entry)

[8] = biological target: T2, Bifunctional dihydrofolate reductase-thymidylate synthase; test: Inhibition of Toxoplasma gondii DHFR using dihydrofolic acid substrate and NADPH cofactor by spectrophotometric assay
Toxoplasma gondii [9] = test: Antimicrobial activity against Toxoplasma gondii RH infected in BALB/c mouse assessed as reduction of parasite level at 50 mg/kg, ip relative to untreated control; type: functional; conditions: route intraperitoneal
Outline: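 Female BALB/c mice (18-20 g) inoculated i.p. with 5 × 10³ cultured RH trophozoites. Treatment began 4 h after inoculation: 50 mg/kg/day i.p. (amount injected). Where folic acid was used, it was given in drinking water at 10 microgram/ml. Survival was recorded to day 5 and mice were harvested on day 6. Parasites in peritoneal exudate were counted per 1000x field (10 microliters spread over 1 cm²).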

SMILES	IC50 (Dihydrofolate reductase [1])	IC50 [2]	also measured
Cc1[nH]c2nc(N)nc(N)c2c1Sc1ccc(Cl)cc1	37.4 µM	–	–
Nc1nc(N)c2c(CSc3cccc4c3CCCC4)c[nH]c2n1	3 µM	0.81 µM	–
Nc1nc(N)c2c(CNc3cccc4cc5ccccc5cc34)coc2n1	> 51 µM	–	–
Nc1nc(N)c2c(CCCc3cc(Cl)ccc3Cl)c[nH]c2n1	4.8 µM	–	–
Nc1nc(N)c2c(CSc3ccc4c(c3)CCCC4)c[nH]c2n1	82.9 µM	9.2 µM	–
Nc1nc(N)c2c(CNc3ccc4c(c3)Cc3ccccc3-4)coc2n1	> 10 µM	–	–
Cc1[nH]c2nc(N)nc(N)c2c1Sc1ccc(Cl)cc1Cl	34.6 µM	28.2 µM	–
Cc1cccc(C)c1Sc1[nH]c2nc(N)nc(N)c2c1C [listing 1 of 2 here]	–	–	inhibition (Toxoplasma gondii [3]): Active; inhibition (Toxoplasma gondii [4]): Active
Nc1nc(N)c2c(CSc3cccc(-c4ccccc4)c3)coc2n1	31 µM	23 µM	–
Cc1cccc(C)c1Sc1[nH]c2nc(N)nc(N)c2c1C.Cl	–	–	Survival (Toxoplasma gondii [5]): 100%
COc1cc(Sc2[nH]c3nc(N)nc(N)c3c2C)cc(OC)c1OC	–	–	IC50 (Dihydrofolate reductase [6]): > 24.6 µM; inhibition [7]: 12%
COc1ccc(OC)c(CCCc2c[nH]c3nc(N)nc(N)c23)c1	11.8 µM	–	–
Nc1nc(N)c2c(CCCc3ccc4c(c3)CCCC4)c[nH]c2n1	1.09 µM	–	–
CCn1c2ccccc2c2cc(N(C)Cc3coc4nc(N)nc(N)c34)ccc21	24.7 µM	22.6 µM	–
Cc1[nH]c2nc(N)nc(N)c2c1Sc1ccccc1	> 33 µM	81 µM	–
Nc1nc(N)c2c(CCCc3ccccc3)c[nH]c2n1	8.6 µM	2.7 µM	–
Cc1c(Sc2cc(Cl)c(Cl)cc2Cl)[nH]c2nc(N)nc(N)c12	–	–	IC50 (Dihydrofolate reductase [6]): 3 µM; IC50 [8]: 212 nM
Cc1cc(C)cc(Sc2[nH]c3nc(N)nc(N)c3c2C)c1	–	–	IC50 (Dihydrofolate reductase [6]): 7.6 µM

SMILES	IC50 (Dihydrofolate reductase [1])	IC50 [2]	also measured
COc1cc(CCCc2c[nH]c3nc(N)nc(N)c23)cc(OC)c1OC	4.8 µM	–	–
Nc1nc(N)c2c(CSc3ccc(-c4ccccc4)cc3)coc2n1	351 µM	79 µM	–
Nc1nc(N)c2c(CSc3ccc(Oc4ccccc4)cc3)coc2n1	65 µM	–	–
CCn1c2ccccc2c2cc(NCc3coc4nc(N)nc(N)c34)ccc21	12.6 µM	4.5 µM	–
Nc1nc(N)c2c(CSc3ccccc3Oc3ccccc3)coc2n1	18 µM	38 µM	–
Nc1nc(N)c2c(CNc3ccc4c(c3)C(O)c3ccccc3-4)coc2n1 (stereo unspecified)	> 13 µM	63 µM	–
Nc1nc(N)c2c(CSc3ccccc3-c3ccccc3)coc2n1	49 µM	105 µM	–
COc1ccc(OC)c(Sc2c(C)[nH]c3nc(N)nc(N)c23)c1	> 46 µM	87 µM	–
Nc1nc(N)c2c(CNc3cccc4c3CCCC4)c[nH]c2n1	59.3 µM	–	–
COc1ccc(OC)c(NCc2nc3c(N)nc(N)nc3[nH]2)c1	> 29 µM	–	–
Cc1[nH]c2nc(N)nc(N)c2c1Sc1cccc(Cl)c1	64 µM	–	–
Cc1[nH]c2nc(N)nc(N)c2c1Sc1cccc2c1CCCC2	40 µM	–	–
Nc1nc(N)c2c(CSc3cccc(Oc4ccccc4)c3)coc2n1	39 µM	19 µM	–
Cc1c(Sc2ccc3ccccc3c2)[nH]c2nc(N)nc(N)c12	–	–	IC50 (Dihydrofolate reductase [6]): 8.1 µM; IC50 [8]: 1600 nM
Cc1cccc(C)c1Sc1[nH]c2nc(N)nc(N)c2c1C [listing 2 of 2 here]	–	–	fold change (FC) (Toxoplasma gondii [9]): >2; IC50 (Dihydrofolate reductase [6]): 0.388 µM; survival at 50 mg/kg (Toxoplasma gondii [5]; Toxoplasma gondii, RH, ip, 120 h): 100%
COc1ccc(-c2nc3nc(N)nc(N)c3[nH]2)c([N+](=O)[O-])c1OC	> 25 µM	–	–
Nc1nc(N)c2c(CCCc3ccc(OCc4ccccc4)cc3)c[nH]c2n1	0.66 µM	1.6 µM	–
